From ChEMBL document CHEMBL5058577, “EUbOPEN Chemogenomics Library 2 (Multiplex)” (2022)

Test system: U2OS
Experiment: Multiplex assay against U2OS
Assay type: toxicity, cell-based
Conditions: human
In short: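 Cells were classed with CellPathfinder machine-learning gating, first as Hoechst high-intensity objects or normal cells, then (normal cells) as healthy, pyknosed or fragmented nuclei, and finally (pyknosed cells) as mitotic or apoptotic. Staining of live cells at seeding used Hoechst33342, BioTracker Green Microtubule Cytoskeleton Dye, MitoTracker Red and Annexin V Alexa Fluor 680, with imaging on a CQ1 microscope at 37°C and 5% CO2 after compound addition. Tubulin, mitochondrial-mass and membrane-permeability phenotypes are per cents of healthy-nucleus cells.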

[1] = 12 h, 1 µM, compound concentration 1 uM, replicate 1
[2] = 12 h, 1 µM, compound concentration 1 uM, replicate 2
[3] = 12 h, 10 µM, compound concentration 10 uM, replicate 1
[4] = 12 h, 10 µM, compound concentration 10 uM, replicate 2
[5] = 24 h, 1 µM, compound concentration 1 uM, replicate 1
[6] = 24 h, 1 µM, compound concentration 1 uM, replicate 2
[7] = 24 h, 10 µM, compound concentration 10 uM, replicate 1
[8] = 24 h, 10 µM, compound concentration 10 uM, replicate 2
[9] = 48 h, 1 µM, compound concentration 1 uM, replicate 1
[10] = 48 h, 1 µM, compound concentration 1 uM, replicate 2
[11] = 48 h, 10 µM, compound concentration 10 uM, replicate 1
[12] = 48 h, 10 µM, compound concentration 10 uM, replicate 2

Cc1sc2c(c1C)C(c1ccc(Cl)cc1)=N[C@H](CC(=O)OC(C)(C)C)c1nnc(C)n1-2
Population Apoptotic (%) [1]: 81% | Population Fragmented Nuclei (%) [1]: 28% | Population Healthy Nuclei (%) [1]: 63% | Population Hoechst High Intensity Objects (%) [1]: 2% | Population Membrane Permeable-Phenotype (%) [1]: 7% | Population Mitochondria Different-Phenotype (%) [1]: 4% | Population Mitotic Cells (%) [1]: 18% | Population Normal (%) [1]: 97% | Population Pyknosed Nuclei (%) [1]: 8% | Population Tubulin-Different-Phenotype (%) [1]: 4% | Total Cell Count [1]: 256 | Population Apoptotic (%) [2]: 71% | Population Fragmented Nuclei (%) [2]: 16% | Population Healthy Nuclei (%) [2]: 77% | Population Hoechst High Intensity Objects (%) [2]: 4% | Population Mitochondria Different-Phenotype (%) [2]: 2% | Population Mitotic Cells (%) [2]: 28% | Population Normal (%) [2]: 95% | Population Pyknosed Nuclei (%) [2]: 6% | Total Cell Count [2]: 120 | Population Apoptotic (%) [3]: 51% | Population Fragmented Nuclei (%) [3]: 32% | Population Healthy Nuclei (%) [3]: 56% | Population Hoechst High Intensity Objects (%) [3]: 2% | Population Membrane Permeable-Phenotype (%) [3]: 42% | Population Mitochondria Different-Phenotype (%) [3]: 35% | Population Mitotic Cells (%) [3]: 48% | Population Normal (%) [3]: 97% | Population Pyknosed Nuclei (%) [3]: 11% | Population Tubulin-Different-Phenotype (%) [3]: 39% | Total Cell Count [3]: 240 | Population Apoptotic (%) [4]: 90% | Population Fragmented Nuclei (%) [4]: 22% | Population Healthy Nuclei (%) [4]: 68% | Population Hoechst High Intensity Objects (%) [4]: 0% | Population Membrane Permeable-Phenotype (%) [4]: 13% | Population Mitochondria Different-Phenotype (%) [4]: 24% | Population Mitotic Cells (%) [4]: 10% | Population Normal (%) [4]: 100% | Population Pyknosed Nuclei (%) [4]: 8% | Population Tubulin-Different-Phenotype (%) [4]: 11% | Total Cell Count [4]: 118 | Population Apoptotic (%) [5]: 77% | Population Fragmented Nuclei (%) [5]: 22% | Population Healthy Nuclei (%) [5]: 69% | Population Hoechst High Intensity Objects (%) [5]: 0% | Population Membrane Permeable-Phenotype (%) [5]: 5% | Population Mitochondria Different-Phenotype (%) [5]: 1% | Population Mitotic Cells (%) [5]: 22% | Population Normal (%) [5]: 99% | Population Pyknosed Nuclei (%) [5]: 7% | Population Tubulin-Different-Phenotype (%) [5]: 1% | Total Cell Count [5]: 280 | Population Apoptotic (%) [6]: 75% | Population Fragmented Nuclei (%) [6]: 20% | Population Healthy Nuclei (%) [6]: 70% | Population Hoechst High Intensity Objects (%) [6]: 3% | Population Mitochondria Different-Phenotype (%) [6]: 2% | Population Mitotic Cells (%) [6]: 25% | Population Normal (%) [6]: 96% | Population Pyknosed Nuclei (%) [6]: 8% | Population Tubulin-Different-Phenotype (%) [6]: 2% | Total Cell Count [6]: 149 | Population Apoptotic (%) [7]: 83% | Population Fragmented Nuclei (%) [7]: 29% | Population Healthy Nuclei (%) [7]: 57% | Population Hoechst High Intensity Objects (%) [7]: 2% | Population Membrane Permeable-Phenotype (%) [7]: 17% | Population Mitochondria Different-Phenotype (%) [7]: 17% | Population Mitotic Cells (%) [7]: 16% | Population Normal (%) [7]: 97% | Population Pyknosed Nuclei (%) [7]: 13% | Population Tubulin-Different-Phenotype (%) [7]: 8% | Total Cell Count [7]: 280 | Population Apoptotic (%) [8]: 76% | Population Fragmented Nuclei (%) [8]: 24% | Population Healthy Nuclei (%) [8]: 65% | Population Hoechst High Intensity Objects (%) [8]: 0% | Population Membrane Permeable-Phenotype (%) [8]: 7% | Population Mitochondria Different-Phenotype (%) [8]: 25% | Population Mitotic Cells (%) [8]: 23% | Population Normal (%) [8]: 99% | Population Pyknosed Nuclei (%) [8]: 10% | Population Tubulin-Different-Phenotype (%) [8]: 3% | Total Cell Count [8]: 130 | Population Apoptotic (%) [9]: 77% | Population Fragmented Nuclei (%) [9]: 20% | Population Healthy Nuclei (%) [9]: 72% | Population Hoechst High Intensity Objects (%) [9]: 1% | Population Membrane Permeable-Phenotype (%) [9]: 5% | Population Mitochondria Different-Phenotype (%) [9]: 2% | Population Mitotic Cells (%) [9]: 22% | Population Normal (%) [9]: 98% | Population Pyknosed Nuclei (%) [9]: 6% | Population Tubulin-Different-Phenotype (%) [9]: 2% | Total Cell Count [9]: 415 | Population Apoptotic (%) [10]: 96% | Population Fragmented Nuclei (%) [10]: 21% | Population Healthy Nuclei (%) [10]: 64% | Population Hoechst High Intensity Objects (%) [10]: 3% | Population Membrane Permeable-Phenotype (%) [10]: 7% | Population Mitochondria Different-Phenotype (%) [10]: 7% | Population Mitotic Cells (%) [10]: 3% | Population Normal (%) [10]: 96% | Population Pyknosed Nuclei (%) [10]: 14% | Population Tubulin-Different-Phenotype (%) [10]: 5% | Total Cell Count [10]: 228 | Population Apoptotic (%) [11]: 86% | Population Fragmented Nuclei (%) [11]: 23% | Population Healthy Nuclei (%) [11]: 57% | Population Hoechst High Intensity Objects (%) [11]: 2% | Population Membrane Permeable-Phenotype (%) [11]: 11% | Population Mitochondria Different-Phenotype (%) [11]: 7% | Population Mitotic Cells (%) [11]: 13% | Population Normal (%) [11]: 97% | Population Pyknosed Nuclei (%) [11]: 18% | Population Tubulin-Different-Phenotype (%) [11]: 5% | Total Cell Count [11]: 342 | Population Apoptotic (%) [12]: 89% | Population Fragmented Nuclei (%) [12]: 20% | Population Healthy Nuclei (%) [12]: 68% | Population Hoechst High Intensity Objects (%) [12]: 1% | Population Mitochondria Different-Phenotype (%) [12]: 8% | Population Mitotic Cells (%) [12]: 10% | Population Normal (%) [12]: 98% | Population Pyknosed Nuclei (%) [12]: 11% | Population Tubulin-Different-Phenotype (%) [12]: 3% | Total Cell Count [12]: 174

Nc1nc(-c2ccco2)c2cnn(Cc3ccccc3F)c2n1
Population Apoptotic (%) [1]: 82% | Population Fragmented Nuclei (%) [1]: 23% | Population Healthy Nuclei (%) [1]: 68% | Population Hoechst High Intensity Objects (%) [1]: 1% | Population Membrane Permeable-Phenotype (%) [1]: 4% | Population Mitochondria Different-Phenotype (%) [1]: 2% | Population Mitotic Cells (%) [1]: 17% | Population Normal (%) [1]: 98% | Population Pyknosed Nuclei (%) [1]: 8% | Population Tubulin-Different-Phenotype (%) [1]: 3% | Total Cell Count [1]: 280 | Population Apoptotic (%) [2]: 92% | Population Healthy Nuclei (%) [2]: 64% | Population Hoechst High Intensity Objects (%) [2]: 0% | Population Membrane Permeable-Phenotype (%) [2]: 12% | Population Mitochondria Different-Phenotype (%) [2]: 5% | Population Mitotic Cells (%) [2]: 7% | Population Normal (%) [2]: 99% | Population Pyknosed Nuclei (%) [2]: 12% | Population Tubulin-Different-Phenotype (%) [2]: 8% | Total Cell Count [2]: 109 | Population Apoptotic (%) [3]: 87% | Population Fragmented Nuclei (%) [3]: 41% | Population Healthy Nuclei (%) [3]: 45% | Population Hoechst High Intensity Objects (%) [3]: 5% | Population Membrane Permeable-Phenotype (%) [3]: 10% | Population Mitochondria Different-Phenotype (%) [3]: 4% | Population Mitotic Cells (%) [3]: 12% | Population Normal (%) [3]: 94% | Population Pyknosed Nuclei (%) [3]: 12% | Population Tubulin-Different-Phenotype (%) [3]: 7% | Total Cell Count [3]: 197 | Population Apoptotic (%) [4]: 77% | Population Fragmented Nuclei (%) [4]: 20% | Population Healthy Nuclei (%) [4]: 72% | Population Hoechst High Intensity Objects (%) [4]: 0% | Population Membrane Permeable-Phenotype (%) [4]: 5% | Population Mitochondria Different-Phenotype (%) [4]: 5% | Population Mitotic Cells (%) [4]: 22% | Population Normal (%) [4]: 99% | Population Pyknosed Nuclei (%) [4]: 7% | Population Tubulin-Different-Phenotype (%) [4]: 1% | Total Cell Count [4]: 125 | Population Apoptotic (%) [5]: 96% | Population Fragmented Nuclei (%) [5]: 19% | Population Healthy Nuclei (%) [5]: 70% | Population Hoechst High Intensity Objects (%) [5]: 1% | Population Membrane Permeable-Phenotype (%) [5]: 4% | Population Mitochondria Different-Phenotype (%) [5]: 1% | Population Mitotic Cells (%) [5]: 3% | Population Normal (%) [5]: 98% | Population Pyknosed Nuclei (%) [5]: 9% | Population Tubulin-Different-Phenotype (%) [5]: 2% | Total Cell Count [5]: 332 | Population Apoptotic (%) [6]: 84% | Population Fragmented Nuclei (%) [6]: 18% | Population Healthy Nuclei (%) [6]: 71% | Population Hoechst High Intensity Objects (%) [6]: 4% | Population Membrane Permeable-Phenotype (%) [6]: 10% | Population Mitochondria Different-Phenotype (%) [6]: 3% | Population Mitotic Cells (%) [6]: 15% | Population Normal (%) [6]: 95% | Population Pyknosed Nuclei (%) [6]: 10% | Population Tubulin-Different-Phenotype (%) [6]: 8% | Total Cell Count [6]: 127 | Population Apoptotic (%) [7]: 82% | Population Fragmented Nuclei (%) [7]: 38% | Population Healthy Nuclei (%) [7]: 53% | Population Hoechst High Intensity Objects (%) [7]: 5% | Population Membrane Permeable-Phenotype (%) [7]: 7% | Population Mitochondria Different-Phenotype (%) [7]: 3% | Population Mitotic Cells (%) [7]: 17% | Population Normal (%) [7]: 94% | Population Pyknosed Nuclei (%) [7]: 7% | Population Tubulin-Different-Phenotype (%) [7]: 5% | Total Cell Count [7]: 230 | Population Apoptotic (%) [8]: 90% | Population Fragmented Nuclei (%) [8]: 19% | Population Healthy Nuclei (%) [8]: 73% | Population Hoechst High Intensity Objects (%) [8]: 1% | Population Membrane Permeable-Phenotype (%) [8]: 5% | Population Mitochondria Different-Phenotype (%) [8]: 0% | Population Mitotic Cells (%) [8]: 9% | Population Normal (%) [8]: 98% | Population Tubulin-Different-Phenotype (%) [8]: 4% | Total Cell Count [8]: 157 | Population Apoptotic (%) [9]: 94% | Population Fragmented Nuclei (%) [9]: 17% | Population Healthy Nuclei (%) [9]: 74% | Population Hoechst High Intensity Objects (%) [9]: 1% | Population Membrane Permeable-Phenotype (%) [9]: 2% | Population Mitochondria Different-Phenotype (%) [9]: 2% | Population Mitotic Cells (%) [9]: 5% | Population Normal (%) [9]: 98% | Population Pyknosed Nuclei (%) [9]: 7% | Population Tubulin-Different-Phenotype (%) [9]: 2% | Total Cell Count [9]: 462 | Population Apoptotic (%) [10]: 95% | Population Fragmented Nuclei (%) [10]: 16% | Population Healthy Nuclei (%) [10]: 67% | Population Hoechst High Intensity Objects (%) [10]: 6% | Population Membrane Permeable-Phenotype (%) [10]: 5% | Population Mitochondria Different-Phenotype (%) [10]: 5% | Population Mitotic Cells (%) [10]: 4% | Population Normal (%) [10]: 93% | Population Pyknosed Nuclei (%) [10]: 15% | Population Tubulin-Different-Phenotype (%) [10]: 1% | Total Cell Count [10]: 141 | Population Apoptotic (%) [11]: 95% | Population Fragmented Nuclei (%) [11]: 37% | Population Healthy Nuclei (%) [11]: 51% | Population Hoechst High Intensity Objects (%) [11]: 11% | Population Membrane Permeable-Phenotype (%) [11]: 17% | Population Mitochondria Different-Phenotype (%) [11]: 6% | Population Mitotic Cells (%) [11]: 4% | Population Normal (%) [11]: 88% | Population Pyknosed Nuclei (%) [11]: 10% | Population Tubulin-Different-Phenotype (%) [11]: 11% | Total Cell Count [11]: 252 | Population Apoptotic (%) [12]: 86% | Population Fragmented Nuclei (%) [12]: 23% | Population Healthy Nuclei (%) [12]: 69% | Population Hoechst High Intensity Objects (%) [12]: 2% | Population Membrane Permeable-Phenotype (%) [12]: 12% | Population Mitotic Cells (%) [12]: 13% | Population Normal (%) [12]: 97% | Population Pyknosed Nuclei (%) [12]: 7% | Population Tubulin-Different-Phenotype (%) [12]: 6% | Total Cell Count [12]: 196
